# From article PMC6925959 (Journal of medicinal chemistry, 2019)
# Entries after “also recorded” stand apart in the source; their conditions may differ. Read-outs that look alike come from different tables or passages of the source.
# Tests used:
# tubulin = test: Inhibition of [3H]colchicine binding to tubulin; conditions: 1.0 µM tubulin, 5.0 µM [3H]colchicine
# [1] = system: SK-OV-3 (ovarian) cancer cell line; test: SRB growth inhibition assay, SK-OV-3; type: cell-based; conditions: Homo sapiens, SK-OV-3, 48 h, read-out: GI50 (μM) SRB assay SK-OV-3
# [2] = system: DU-145 (prostate) cancer cell line; test: SRB growth inhibition assay, DU-145; type: cell-based, human; conditions: read-out: GI50 (μM) SRB assay DU-145
# [3] = system: NCI-H460 (lung) cancer cell line; test: SRB growth inhibition assay, NCI-H460; type: cell-based, human; conditions: read-out: GI50 (μM) SRB assay NCI-H460
# tumor vasculature = conditions: 30 mg/kg, rats; cited from earlier work
# [4] = system: PC3-DAB2IP-luc human prostate tumor xenograft; test: In vivo vascular disruption by dynamic bioluminescence imaging; design: species or system rat
# In short: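 Three male […] rats (about 6 weeks old, 100-120 g) carried s.c. right-thigh PC3-DAB2IP-luc tumors (5 X 10⁵ cells in 30% Matrigel), treated once tumors reached ≥1 cm diameter. Prodrug in saline was given IP as single or sequential doses, with CA4P IP as control. Under 3% isoflurane, 120 mg/kg D-luciferin was injected s.c. in the neck, fresh at each session. Tumor-ROI light emission was imaged over about 30 min at baseline, 4 h and 24 h.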
# [5] = system: purified bovine brain tubulin; test: Inhibition of tubulin polymerization; type: biochemical; conditions: cell-free assay
compound,measurement,setting,value
"COc1ccc(/C=C\c2cc(OC)c(OC)c(OC)c2)cc1O [CA4, combretastatin A-4, reference compound]",% Inhibition of colchicine binding ± SD,tubulin; compound at 1 μM,84 ± 3%
"COc1ccc2c(c1O)CC=CC=C2c1cc(OC)c(OC)c(OC)c1 [Compound 68, 3-Methoxy-9-(3,4,5-trimethoxyphenyl)-5H-benzo[7]annulen-4-ol]",GI50,[1],6.9 nM
same,GI50,"[2]; Homo sapiens, DU-145, 48 h",97.6 nM
"COc1ccc2c(c1CO)CCCC=C2c1cc(OC)c(OC)c(OC)c1 [Compound 28, (3-Methoxy-9-(3,4,5-trimethoxyphenyl)-6,7-dihydro-5H-benzo[7]annulen-4-yl)methanol]",GI50,[1],40.3 nM
"N-(1-hydroxy-2-methoxy-5-(3,4,5-trimethoxyphenyl)-6,7,8,9-tetrahydro-5H-benzo[7]annulen-7-yl)acetamide [Compound 49]",% Inhibition of colchicine binding ± SD,tubulin; compound at 5 μM,0.4 ± 0.6 (5 μM) %
same,GI50,"[3]; NCI-H460, 48 h treatment",334 nM
same,GI50,"[2]; DU-145, 48 h treatment",1200 nM
"COc1ccc(/C=C\c2cc(OC)c(OC)c(OC)c2)cc1OP(=O)([O-])[O-].[Na+].[Na+] [CA4P, combretastatin A-4 phosphate, reference compound]",Vascular shutdown,tumor vasculature,extensive vascular shutdown
same,Extent and longevity of diminished BLI signal compared with 40 mg/kg 69,"[4]; 30 mg/kg IP, rat",very similar effect
"COc1ccc2c(c1O)CCCC(O)C2(O)c1cc(OC)c(OC)c(OC)c1 (stereo not drawn) [Compound 15, 2-Methoxy-5-(3,4,5-trimethoxyphenyl)-6,7,8,9-tetrahydro-5H-benzo[7]annulene-1,5,6-triol]",% Inhibition of colchicine binding ± SD,tubulin; compound at 5 μM,0 (5 μM) %
"COc1ccc2c(c1O)CCCC=C2c1cc(OC)c(OC)c(OC)c1 [KGP18, 3-Methoxy-9-(3,4,5-trimethoxyphenyl)-6,7-dihydro-5H-benzo[7]annulen-4-ol, reference compound]",GI50,[1],0.0543 nM
same,GI50,"[3]; Homo sapiens, NCI-H460, 48 h",0.0418 nM
same,GI50,"[2]; Homo sapiens, DU-145, 48 h",0.0249 nM
"COc1cc(C2(O)C=CCCc3c2ccc(OC)c3OC)cc(OC)c1OC (stereo not drawn) [Compound 56, 1,2-Dimethoxy-5-(3,4,5-trimethoxyphenyl)-8,9-dihydro-5H-benzo[7]annulen-5-ol]",% Inhibition of colchicine binding ± SD,tubulin; compound at 5 μM,0 (5 μM) %
same,Inhibition of tubulin polymerization (in words),[5],lack of tubulin activity
"COc1cc(C2=CC=CCc3c2ccc(OC)c3OP(=O)([O-])[O-])cc(OC)c1OC.[Na+].[Na+] [Compound 69, Sodium 3-methoxy-9-(3,4,5-trimethoxyphenyl)-5H-benzo[7]annulen-4-yl phosphate]",Inhibition of tubulin polymerization (in words),[5],inactive
same,GI50,[1],15.3 nM
same,Change in BLI light emission / vascular perturbation,"[4]; 10 mg/kg IP, rat",minimal change in light emission; also recorded: no vascular perturbation
same,Recovery of BLI signal,"[4]; 40 mg/kg IP, 24 h, rat",substantial recovery
same,Appearance of the rats,"[4]; 40 mg/kg IP, 48 h",appeared healthy
same,Tolerability,"[4]; 80 mg/kg IP, rat",well tolerated
same,Vascular disruption at the higher dose,"[4]; 80 mg/kg IP, rat, compared with 40 mg/kg",did not show additional vascular disruption
same,GI50,"[2]; Homo sapiens, DU-145, 48 h",23.9 nM
"COc1cc(C2CCc3c(ccc(OC)c3OC)C(=O)C2)cc(OC)c1OC (stereo not drawn) [Compound 57, 1,2-Dimethoxy-7-(3,4,5-trimethoxyphenyl)-6,7,8,9-tetrahydro-5H-benzo[7]annulen-5-one]",% Inhibition of colchicine binding ± SD,tubulin; compound at 5 μM,0 (5 μM) %
same,Inhibition of tubulin polymerization (in words),[5],lack of activity
"COc1cc(C2=CCCCc3c2ccc(OC)c3OCCO)cc(OC)c1OC [Compound 11, 2-((3-Methoxy-9-(3,4,5-trimethoxyphenyl)-6,7-dihydro-5H-benzo[7]annulen-4-yl)oxy)ethan-1-ol]",Inhibition of tubulin polymerization (in words),[5],loss of inhibitory activity
"COCCOCCOc1c(OC)ccc2c1CCCC=C2c1cc(OC)c(OC)c(OC)c1 [Compound 8, 3-Methoxy-4-(2-(2-methoxyethoxy)ethoxy)-9-(3,4,5-trimethoxyphenyl)-6,7-dihydro-5H-benzo[7]annulene]",Inhibition of tubulin polymerization (in words),[5],loss of inhibitory activity
